Laboratory results as given in ChEMBL document CHEMBL1177781, “Synthesis and SAR of potent inhibitors of the Hepatitis C virus NS3/4A protease: exploration of P2 quinazoline substituents” (Bioorg Med Chem Lett, 2010).

Tests used:
[1] = Inhibition of HCV 1a NS3/4A protease; design: species or system Hepatitis C virus subtype 1a
Method in brief: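 Enzyme inhibition was determined as Ki against recombinant full-length NS3 enzyme, following a literature procedure, in an external laboratory.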

[2] = test system: Hepatitis C virus; test: Antiviral activity against HCV1b infected in human Huh7 cells assessed as inhibition viral subgenomic replication; assay type: functional, organism-based, Hepacivirus hominis; conditions: genotype 1b, Huh-7
Method in brief: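 Cell-based EC50 was measured in Huh7 cells carrying the subgenomic bicistronic HCV replicon clone ET, with a luciferase read-out.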

[3] = test system: Liver microsomes; test: Intrinsic clearance in human liver microsomes; assay type: ADME, Microsome
Method in brief: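 Metabolic stability in human liver microsomes was expressed as intrinsic clearance (Cl_int, µL/min/mg).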

[4] = Apparent permeability across human Caco-2 cells; assay type: ADME, cell-based
[5] = (§1) Clearance in Sprague-Dawley rat at 2 mg/kg, iv; assay type: ADME, organism-based; design: dose 2 mg/kg, route intravenous; conditions: Sprague-Dawley, in vivo
Method in brief: (§2)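 Male Sprague–Dawley rats (n = 2 per route) received a single intravenous dose (2 mg base-equiv/kg) or an oral dose. Mean plasma levels were followed to derive Cl, Vdss, AUC, Cmax, Tmax, T1/2 and F. Liver-to-plasma ratio was determined at 6 h.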

[6] = AUC in Sprague-Dawley rat at 10 mg/kg, po; assay type: ADME, organism-based; design: dose 10 mg/kg, route oral; conditions: plasma; method in brief: as §2
[7] = Cmax in Sprague-Dawley rat at 10 mg/kg, po; assay type: ADME, organism-based; design: dose 10 mg/kg, route oral; conditions: in vivo; method in brief: as §2
[8] = Tmax in Sprague-Dawley rat at 10 mg/kg, po; assay type: ADME, organism-based; design: dose 10 mg/kg, route oral; conditions: in vivo; method in brief: as §2
[9] = Half life in Sprague-Dawley rat at 10 mg/kg, po; assay type: ADME, organism-based; design: dose 10 mg/kg, route oral; conditions: in vivo; method in brief: as §2
[10] = Oral bioavailability in Sprague-Dawley rat at 10 mg/kg; assay type: ADME, organism-based; conditions: in vivo; method in brief: as §2
[11] = test system: Rattus norvegicus; test: as §1; assay type: ADME, organism-based; design: dose 2 mg/kg, route intravenous; conditions: in vivo; method in brief: as §2
[12] = test system: Rattus norvegicus; test: AUC in Sprague-Dawley rat at 2 mg/kg, iv; assay type: ADME, organism-based, Plasma; design: dose 2 mg/kg, route intravenous; conditions: in vivo; method in brief: as §2
[13] = Ratio of drug level in liver to plasma in Sprague-Dawley rat at 2 mg/kg, iv after 6 hrs; assay type: ADME, organism-based; design: dose 2 mg/kg, route intravenous; method in brief: as §2
[14] = Ratio of drug level in liver to plasma in Sprague-Dawley rat at 10 mg/kg, po after 6 hrs; assay type: ADME, organism-based; design: dose 10 mg/kg, route oral; method in brief: as §2

Structure (SMILES) | Ki [1] | EC50 [2] | CL [3] | Papp [4] | also measured
CN1CCCC/C=C\[C@@H]2C[C@@]2(C(=O)NS(=O)(=O)C2CC2)NC(=O)[C@@H]2C[C@@H](Oc3nc(N4CCOCC4)nc4ccccc34)C[C@H]2C1=O | 6.2 nM | 390 nM |  |  | 
CN1CCN(c2nc(O[C@@H]3C[C@H]4C(=O)N[C@]5(C(=O)NS(=O)(=O)C6CC6)C[C@H]5/C=C\CCCCN(C)C(=O)[C@@H]4C3)c3ccccc3n2)CC1 | 1.2 nM | 830 nM |  |  | 
CC(C)c1csc(-c2nc(O[C@@H]3C[C@H]4C(=O)N[C@]5(C(=O)NS(=O)(=O)C6CC6)C[C@H]5/C=C\CCCCN(C)C(=O)[C@@H]4C3)c3ccccc3n2)n1 | 0.8 nM | 120 nM |  |  | 
COc1ccc2c(O[C@@H]3C[C@H]4C(=O)N[C@]5(C(=O)NS(=O)(=O)C6CC6)C[C@H]5/C=C\CCCCN(C)C(=O)[C@@H]4C3)ncnc2c1C | > 1000 nM | > 1000 nM |  |  | 
COc1ccc2c(O[C@@H]3C[C@H]4C(=O)N[C@]5(C(=O)NS(=O)(=O)C6CC6)C[C@H]5/C=C\CCCCN(C)C(=O)N4C3)nc(-c3ccccc3)nc2c1C | 0.2 nM | 11 nM | 17 µL/min | 26 ×10⁻⁶ cm/s | CL [11]: 11.5 mL/min/kg; AUC [12]: 8.4 µM·h; Kp at 6 h [13]: 38; AUC [6]: 15 µM·h; Cmax [7]: 3400 nM; Tmax [8]: 5 h; bioavailability [10]: 73%; Kp at 6 h [14]: 32
COc1ccc2c(O[C@@H]3C[C@H]4C(=O)N[C@]5(C(=O)NS(=O)(=O)C6CC6)C[C@H]5/C=C\CCCCN(C)C(=O)N4C3)nc(-c3ccc(F)cc3)nc2c1C | 0.3 nM | 16 nM | < 6 µL/min | 32 ×10⁻⁶ cm/s | clearance [5]: 9.33 mL/min/kg; AUC [6]: 11 µM·h; Cmax [7]: 2600 nM; Tmax [8]: 5 h; Kp at 6 h [14]: 42
COc1ccc(-c2nc(O[C@@H]3C[C@H]4C(=O)N[C@]5(C(=O)NS(=O)(=O)C6CC6)C[C@H]5/C=C\CCCCN(C)C(=O)N4C3)c3ccc(OC)c(C)c3n2)cc1 | 0.6 nM | 3 nM | 8 µL/min | 33 ×10⁻⁶ cm/s | 
COc1ccc2c(O[C@@H]3C[C@H]4C(=O)N[C@]5(C(=O)NS(=O)(=O)C6CC6)C[C@H]5/C=C\CCCCN(C)C(=O)N4C3)nc(-c3cccc(C)n3)nc2c1C | 0.9 nM | 130 nM |  |  | 
COc1ccc2c(O[C@@H]3C[C@H]4C(=O)N[C@]5(C(=O)NS(=O)(=O)C6CC6)C[C@H]5/C=C\CCCCN(C)C(=O)N4C3)nc(-c3cccnc3)nc2c1C | 2.8 nM | 13 nM |  |  | 
COc1ccc2c(O[C@@H]3C[C@H]4C(=O)N[C@]5(C(=O)NS(=O)(=O)C6CC6)C[C@H]5/C=C\CCCCN(C)C(=O)N4C3)nc(-c3ccncc3)nc2c1C | 0.2 nM | 7 nM | 14 µL/min | 0.4 ×10⁻⁶ cm/s | 
COc1ccc2c(O[C@@H]3C[C@H]4C(=O)N[C@]5(C(=O)NS(=O)(=O)C6CC6)C[C@H]5/C=C\CCCCCNC(=O)N4C3)nc(-c3ccccc3)nc2c1C | 0.3 nM | 23 nM | 26 µL/min | 38 ×10⁻⁶ cm/s | 
COc1ccc2c(O[C@@H]3C[C@H]4C(=O)N[C@]5(C(=O)NS(=O)(=O)C6CC6)C[C@H]5/C=C\CCCCCNC(=O)N4C3)nc(-c3ccc(F)cc3)nc2c1C | 0.2 nM | 16 nM | 20 µL/min | 32 ×10⁻⁶ cm/s | clearance [5]: 26.7 mL/min/kg; Kp at 6 h [13]: 2.5; AUC [6]: 1.7 µM·h; Cmax [7]: 390 nM; Tmax [8]: 2 h; bioavailability [10]: 38%; Kp at 6 h [14]: 100

Further lines, with some results ahead:

Ki [1] | EC50 [2] | CL [3] | Papp [4] | Structure (SMILES) | also measured
0.4 nM | 52 nM | 58 µL/min | 21 ×10⁻⁶ cm/s | CN1CCCC/C=C\[C@@H]2C[C@@]2(C(=O)NS(=O)(=O)C2CC2)NC(=O)[C@@H]2C[C@@H](Oc3nc(-c4ccccc4)nc4ccccc34)C[C@H]2C1=O | 
0.4 nM | 14 nM | 88 µL/min | 13 ×10⁻⁶ cm/s | COc1ccc2c(O[C@@H]3C[C@H]4C(=O)N[C@]5(C(=O)NS(=O)(=O)C6CC6)C[C@H]5/C=C\CCCCN(C)C(=O)[C@@H]4C3)nc(-c3ccccc3)nc2c1 | 
1.2 nM | 58 nM | 76 µL/min |  | COc1ccc2c(O[C@@H]3C[C@H]4C(=O)N[C@]5(C(=O)NS(=O)(=O)C6CC6)C[C@H]5/C=C\CCCCN(C)C(=O)[C@@H]4C3)nc(-c3nc(C(C)C)cs3)nc2c1 | 
0.2 nM | 11 nM | 32 µL/min | 20 ×10⁻⁶ cm/s | COc1ccc2c(O[C@@H]3C[C@H]4C(=O)N[C@]5(C(=O)NS(=O)(=O)C6CC6)C[C@H]5/C=C\CCCCN(C)C(=O)[C@@H]4C3)nc(-c3ccc(F)cc3)nc2c1 | 
0.1 nM | 5 nM | < 6 µL/min | 13 ×10⁻⁶ cm/s | COc1ccc2c(O[C@@H]3C[C@H]4C(=O)N[C@]5(C(=O)NS(=O)(=O)C6CC6)C[C@H]5/C=C\CCCCN(C)C(=O)[C@@H]4C3)nc(-c3ccccc3)nc2c1C | clearance [5]: 16.7 mL/min/kg; AUC [6]: 3.3 µM·h; Cmax [7]: 660 nM; Tmax [8]: 2 h; half-life [9]: 3.8 h; bioavailability [10]: 40%
0.6 nM | 8 nM | 11 µL/min | 9 ×10⁻⁶ cm/s | COc1ccc(-c2nc(O[C@@H]3C[C@H]4C(=O)N[C@]5(C(=O)NS(=O)(=O)C6CC6)C[C@H]5/C=C\CCCCN(C)C(=O)[C@@H]4C3)c3ccc(OC)c(C)c3n2)cc1 | 
